Columns and labels:
Homo sapiens [1] = species: Homo sapiens; assay: Cytotoxical effect against PBL cell lines was determined by reduction of cellular viability. data represent mean value of at least two separate experiments.; format: functional
Outline: (§1)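 Compounds tested as ammonium salts. Cytotoxicity in CEM-SS, MT-4 or PBL cultures taken from the reduction in cellular viability. Values are means of at least two separate experiments.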

HEL [2] = assay: Antiviral activity was determined against Vesicular stomatitis virus in HEL cells by measuring concentration required to reduce virus induced cytopathogenicity by 50%.; format: functional, cell-based; conditions: Homo sapiens
HEL [3] = assay: Antiviral activity was determined against Vaccinia virus in HEL cells by measuring concentration required to reduce virus induced cytopathogenicity by 50%.; format: functional, cell-based; conditions: Homo sapiens
MOLT-4 [4] = assay: Gaint cell formation between HIV-2 (LAV-2 rod) infected HUT-78 cells and uninfected MOLT-4(clone-8)cells; format: functional, cell-based; conditions: Homo sapiens
Outline: (§2)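 Syncytium assay: HUT-78 cells persistently infected with HIV-1 (HTLV-IIIB) or HIV-2 (LAV-2ROD) were co-cultured with uninfected MOLT-4 (clone 8) cells, and giant-cell formation was scored. Compounds tested as ammonium salts. Values are means of at least two experiments.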

HeLa [5] = assay: Antiviral activity was determined against Respiratory syncytial virus(strain Long) in HeLa cells by measuring concentration required to reduce virus induced cytopathogenicity by 50%.; format: functional, cell-based; conditions: Homo sapiens
Outline: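 RSV cytopathicity in HeLa cells. Compound added immediately after virus infection and left in the culture. Virus-induced cytopathogenicity scored at day 5 post-infection. IC50 in μg/mL.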

MDCK [6] = assay: Antiviral activity was determined against Influenza virus A(strain Ishikawa) in MDCK cells by measuring concentration required to reduce virus induced cytopathogenicity by 50%.; format: functional, cell-based; conditions: Canis lupus familiaris
Outline: (§3)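 Tested in MDCK cells, with compound applied right after infection and left on. Cytopathic effect of influenza A (Ishikawa) or B (Singapore) was read at day 5 pi. IC50 is the concentration halving cytopathogenicity, in µg/mL.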

MDCK [7] = assay: Antiviral activity was determined against Influenza virus B(strain Singapore) MDCK cells by measuring concentration required to reduce virus induced cytopathogenicity by 50%.; format: functional, cell-based; conditions: Canis lupus familiaris; outline: as §3
MT4 [8] = assay: Viral cytopathicity against HIV -I (HTLV-IIIb) strain determined in MT-4 cells; format: functional, cell-based; conditions: Homo sapiens
MT4 [9] = assay: Viral cytopathicity against HIV -2 (LAV-2 rod)strain determined in MT-4 cells; format: functional, cell-based; conditions: Homo sapiens
[10] = target: Human immunodeficiency virus type 1 integrase (Human immunodeficiency virus 1, UniProt Q7ZJM1); assay: Inhibition of HIV -1 Integrase
Outline: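 Purified HIV-1 integrase. 3'-processing and strand-transfer (integration) activities were measured with synthetic double-stranded oligonucleotides mimicking viral DNA ends. Compounds tested as ammonium salts. Values are means of at least two experiments.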

HEL [11] = assay: Antiviral activity was determined against (Herpes simplex virus -2) by concentration required to reduce virus induced cytopathogenicity by 50%.; format: functional, cell-based; conditions: Homo sapiens
HEL [12] = assay: Antiviral activity was determined against Herpes simplex virus -1 TK-/TK+ in HEL cells by measuring concentration required to reduce virus induced cytopathogenicity by 50%.; format: functional, cell-based; conditions: Homo sapiens
Homo sapiens [13] = species: Homo sapiens; assay: Inhibition of p24 production in Peripheral blood lymphocytes; format: functional, organism-based
Outline: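 Phytohemagglutinin-stimulated peripheral blood lymphocytes infected with HIV-1 WUJO. Read-out is virion-associated p24 production. Compounds tested as ammonium salts. Values are means of at least two experiments.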

[14] = target: Human immunodeficiency virus type 1 protease (Human immunodeficiency virus 1, UniProt Q72874); assay: Inhibition of HIV -1 protease
Outline: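 Purified HIV-1 protease with the peptide substrate Ala-Ser-Glu-Asn-Tyr-Pro-Ile-Val-Glu-amide. Cleavage quantified by reverse-phase HPLC. Compounds tested as ammonium salts. Values are means of at least two experiments.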

HEL [15] = assay: Anti viral activity against HEL cytotoxicity by minimum cytotoxic concentration that causes a microscopically detectable alteration of normal cell morphology after 2 day of treatment.; format: functional; conditions: Homo sapiens, 48 h
Vero [16] = assay: Anti viral activity against Vero cellular cytotoxicity by minimum cytotoxic concentration that causes a microscopically detectable alteration of normal cell morphology after 2 day of treatment.; format: functional; conditions: Chlorocebus sabaeus, 48 h
MOLT-4 [17] = assay: Gaint cell formation between HIV-1 (HTLV-IIIB) infected HUT-78 cells and uninfected MOLT-4(clone-8)cells; format: functional, cell-based; conditions: Homo sapiens; outline: as §2
MT4 [18] = assay: Cytotoxical effect against MT-4 cell lines was determined by reduction of cellular viability. data represent mean value of at least two separate experiments.; format: functional; conditions: Homo sapiens; outline: as §1
Vero [19] = assay: Antiviral activity was determined against Junin virus in Vero cells by measuring concentration required to reduce virus induced cytopathogenicity by 50%.; format: functional, cell-based; conditions: Chlorocebus sabaeus
MDCK [20] = assay: Anti viral activity against MDCK cytotoxicity by minimum cytotoxic concentration that causes a microscopically detectable alteration of normal cell morphology after 2 day of treatment.; format: functional; conditions: Canis lupus familiaris, 48 h
HEL [21] = assay: Antiviral activity was determined against Human cytomegalovirus (strain Davis) in HEL cells by measuring concentration required to reduce virus induced cytopathogenicity by 50%.; format: functional, cell-based
Vero [22] = assay: Antiviral activity was determined against Tacaribe virus in Vero cells by measuring concentration required to reduce virus induced cytopathogenicity by 50%.; format: functional, cell-based; conditions: Chlorocebus sabaeus
HeLa [23] = assay: Anti viral activity against HeLa cytotoxicity by minimum cytotoxic concentration that causes a microscopically detectable alteration of normal cell morphology after 2 day of treatment.; format: functional; conditions: Homo sapiens, 48 h
HEL [24] = assay: Antiviral activity was determined against Herpes simplex virus -1 TK- in HEL cells by measuring concentration required to reduce virus induced cytopathogenicity by 50%.; format: functional, cell-based; conditions: Homo sapiens
CCRF-CEM [25] = assay: Cytotoxical effect against CEM cell lines was determined by reduction of cellular viability. data represent mean value of at least two separate experiments.; format: functional; conditions: Homo sapiens; outline: as §1
HEL [26] = assay: Antiviral activity was determined against Herpes simplex virus -1 in HEL cells by measuring concentration required to reduce virus induced cytopathogenicity by 50%.; format: functional, cell-based; conditions: Homo sapiens
MDCK [27] = assay: Antiviral activity against MDCK cells by measuring minimum cytotoxic concentration that causes a microscopically detectable alteration of normal cell morphology after 2 day of treatment.; format: functional; conditions: Canis lupus familiaris, 48 h
MT4 [28] = assay: Cytotoxical effect against MT-4 cell lines was determined by reduction of cellular viability; format: functional; conditions: Homo sapiens; outline: as §1
MOLT-4 [29] = assay: Giant cell formation between HIV-2 (LAV-2 rod) infected HUT-78 cells and uninfected MOLT-4(clone-8)cells; format: functional, cell-based; conditions: Homo sapiens; outline: as §2
HeLa [30] = assay: Antiviral activity against HeLa cells by measuring minimum cytotoxic concentration that causes a microscopically detectable alteration of normal cell morphology after 2 day of treatment.; format: functional; conditions: Homo sapiens, 48 h
Homo sapiens [31] = species: Homo sapiens; assay: Cytotoxical effect against PBL cell lines was determined by reduction of cellular viability; format: functional; outline: as §1
Vero [32] = assay: Antiviral activity against Vero cells by measuring minimum cytotoxic concentration that causes a microscopically detectable alteration of normal cell morphology after 2 day of treatment.; format: functional; conditions: Chlorocebus sabaeus, 48 h
MOLT-4 [33] = assay: Giant cell formation between HIV-1 (HTLV-IIIB) infected HUT-78 cells and uninfected MOLT-4(clone-8)cells; format: functional, cell-based; conditions: Homo sapiens; outline: as §2
CCRF-CEM [34] = assay: Cytotoxical effect against CEM cell lines was determined by reduction of cellular viability; format: functional; conditions: Homo sapiens; outline: as §1
HEL [35] = assay: Antiviral activity against HEL cells by measuring minimum cytotoxic concentration that causes a microscopically detectable alteration of normal cell morphology after 2 day of treatment.; format: functional; conditions: Homo sapiens, 48 h

Chain of Human immunodeficiency virus type 1 integrase (Q7ZJM1 whole entry): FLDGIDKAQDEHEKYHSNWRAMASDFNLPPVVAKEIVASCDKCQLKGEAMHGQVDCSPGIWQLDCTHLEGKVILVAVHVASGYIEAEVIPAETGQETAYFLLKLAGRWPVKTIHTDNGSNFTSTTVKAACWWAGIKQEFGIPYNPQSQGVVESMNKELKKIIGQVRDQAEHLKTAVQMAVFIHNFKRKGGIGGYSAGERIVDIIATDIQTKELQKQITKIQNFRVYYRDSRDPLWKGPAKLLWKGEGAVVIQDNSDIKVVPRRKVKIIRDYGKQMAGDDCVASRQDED

SMILES | IC50 (HEL [2]) | IC50 (HEL [3]) | IC50 (HeLa [5]) | IC50 (MDCK [6]) | IC50 (MDCK [7]) | IC50 (MT4 [8]) | IC50 (MT4 [9]) | IC50 [10] | IC50 (HEL [11]) | IC50 (HEL [12]) | IC50 (Homo sapiens [13]) | IC50 [14] | IC50 (Vero [19]) | IC50 (HEL [21]) | IC50 (Vero [22]) | IC50 (HEL [24]) | IC50 (HEL [26]) | MCC (MDCK [27]) | CC50 (MT4 [28]) | IC50 (MOLT-4 [29]) | other results
CCCCCC=C(c1cc(Cl)c(O)c(C(=O)NO)c1)c1cc(Cl)c(O)c(C(=O)NO)c1 | > 20 µM | 5 µM | > 4 µM | > 4 µM | > 4 µM | 21.9 µM | > 40 µM | 4 µM | > 5 µM | > 5 µM | 112 µM | 58 µM | > 2 µM | > 5 µM | > 2 µM | 5 µM | 5 µM |  |  |  | CC50 (Homo sapiens [1]): 148 µM; IC50 (MOLT-4 [4]): 40 µM; CC50 (HEL [15]): 20 µM; CC50 (Vero [16]): 5 µM; IC50 (MOLT-4 [17]): 8 µM; CC50 (MT4 [18]): > 40 µM; CC50 (MDCK [20]): 4 µM; CC50 (HeLa [23]): 4 µM; CC50 (CCRF-CEM [25]): 36.2 µM
CC(CCC=C(c1cc(Cl)c(O)c(C(=O)O)c1)c1cc(Cl)c(O)c(C(=O)O)c1)[C@H]1CC[C@H]2[C@@H]3CC[C@@H]4CCCC[C@]4(C)[C@H]3CC[C@]12C (stereo partly drawn) | > 20 µg/mL | 13 µg/mL | 4 µg/mL | > 12 µg/mL | > 20 µg/mL | 27.2 µM | > 31.3 µM | 2.2 µM | > 20 µg/mL | > 20 µg/mL | 39 µM | 1.5 µM | > 5 µg/mL | > 20 µg/mL | > 5 µg/mL | > 20 µg/mL | > 20 µg/mL | 20 µg/mL | 31.4 µM | 40 µM | MCC (HeLa [30]): 100 µg/mL; CC50 (Homo sapiens [31]): 135 µM; MCC (Vero [32]): 20 µg/mL; IC50 (MOLT-4 [33]): 24 µM; CC50 (CCRF-CEM [34]): 69.5 µM; MCC (HEL [35]): 50 µg/mL
CC(CCC=C(c1cc(Cl)c(O)c(C(=O)O)c1)c1cc(Cl)c(O)c(C(=O)O)c1)[C@H]1CC[C@H]2[C@@H]3CC[C@@H]4CC(F)(F)CC[C@]4(C)[C@H]3CC[C@]12C (stereo partly drawn) | > 20 µg/mL | 20 µg/mL | 4 µg/mL | > 12 µg/mL | > 12 µg/mL | 27.7 µM | 3.5 µM | 2.2 µM | > 20 µg/mL | > 20 µg/mL | 24 µM | 0.39 µM | > 5 µg/mL | 11 µg/mL | > 5 µg/mL | > 20 µg/mL | 20 µg/mL | 12 µg/mL | 34 µM | 24 µM | MCC (HeLa [30]): 20 µg/mL; CC50 (Homo sapiens [31]): 69.5 µM; MCC (Vero [32]): 20 µg/mL; IC50 (MOLT-4 [33]): 8 µM; CC50 (CCRF-CEM [34]): 38.5 µM; MCC (HEL [35]): 50 µg/mL

Source: ChEMBL document CHEMBL1128227, “Cosalane analogues with enhanced potencies as inhibitors of HIV-1 protease and integrase” (J Med Chem, 1995)
